Assay results reported in ChEMBL document CHEMBL4251587, “Synthesis and antimicrobial activity of amino acid and peptide derivatives of mycophenolic acid” (2018).
Values after ≈ are worked out from the molar mass of the structure shown. Blank lines part the entries; values can stand above or below the molecule they belong to. Active and inactive are the calls of the source. The rule behind the calls is not given here. Non-standard residues stand in square brackets, D forms with d. Residues, ends and D or L forms follow the SMILES beside them. *: point of attachment. Mycophenolyl = COc1c(C)c2c(c(O)c1C/C=C(\C)CCC(=O)*)C(=O)OC2; Arg(NO2) = N=C(NCCC[CH](N)C(=O)O)N[N+](=O)[O-]; βAla = NCCC(=O)O

Key:
Assay type in all cases: functional
[1] = system: Escherichia coli; assay: Antibacterial activity against Escherichia coli ATCC 8739 at 375 uM after 18 to 20 hrs by spectrophotometry based microdilution method relative to untreated control; details: ATCC 8739, ATCC 8739, read-out: GI
Method in brief: (§1)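 Growth inhibition at a single compound concentration in the EUCAST broth microdilution setup: Mueller Hinton Broth II, 104 cells/ml from log-phase culture, compound stock in 6% DMSO. After 35 ± 1 °C for 18–20 h, OD600 was compared with the untreated growth control. ">" marks 10–50% inhibition and ">>" marks under 10% inhibition. 3 replicates, 3 independent experiments.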

[2] = system: Staphylococcus aureus; assay: Antibacterial activity against methicillin-sensitive Staphylococcus aureus ATCC 25923 after 18 to 20 hrs by spectrophotometry based microdilution method
Method in brief: (§2)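 Broth microdilution in MHB II following EUCAST. Log-phase cultures diluted 1:1000, then 50-fold in saline to McFarland 0.5, giving 10^4 cells/ml per well. Compounds (stock in 6% DMSO) twofold serially diluted. Incubation 35 ± 1 °C, 18–20 h. OD600 plus visual read; MIC50/MIC90 = 50%/90% growth arrest. Resazurin (0.015%, 37 °C, 2 h, dark) confirmation. 3 replicates, 3 independent experiments.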

[3] = system: Acinetobacter baumannii; assay: Antibacterial activity against Acinetobacter baumannii ATCC 17978 after 18 to 20 hrs by spectrophotometry based microdilution method
[4] = system: Staphylococcus aureus; assay: Antibacterial activity against methicillin-resistant Staphylococcus aureus ATCC 43300 after 18 to 20 hrs by spectrophotometry based microdilution method; method in brief: as §2
[5] = system: Pseudomonas aeruginosa; assay: Antibacterial activity against Pseudomonas aeruginosa ATCC 27853 assessed as inhibition of bacterial growth at 1500 uM after 18 to 20 hrs by spectrophotometry based microdilution method relative to untreated control; details: read-out: GI; method in brief: as §1
[6] = system: Klebsiella pneumoniae; assay: Antibacterial activity against ESBL positive Klebsiella pneumoniae ATCC 700603 after 18 to 20 hrs by spectrophotometry based microdilution method
Method in brief: (§3)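 Broth microdilution in Mueller Hinton Broth II following EUCAST. Log-phase cultures were diluted to McFarland 0.5, and 104 cells/ml went into 2-fold serial dilutions of compound (stock in 6% DMSO). Incubation was 35 ± 1 °C for 18–20 h, read at OD600 and visually. MIC50 and MIC90 were taken as the concentrations giving 50% and 90% growth arrest. Resazurin (0.015%, 2 h, 37 °C, dark) confirmed the result. 3 replicates in 3 independent experiments.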

[7] = system: Escherichia coli; assay: Antibacterial activity against Escherichia coli ATCC 8739 assessed as inhibition of bacterial growth at 1500 uM after 18 to 20 hrs by spectrophotometry based microdilution method relative to untreated control; details: ATCC 8739, ATCC 8739, read-out: GI; method in brief: as §1
[8] = system: Pseudomonas aeruginosa; assay: Antibacterial activity against Pseudomonas aeruginosa ATCC 27853 after 18 to 20 hrs by spectrophotometry based microdilution method; method in brief: as §3
[9] = system: Escherichia coli; assay: Antibacterial activity against Escherichia coli ATCC 8739 after 18 to 20 hrs by spectrophotometry based microdilution method; method in brief: as §3
[10] = system: Escherichia coli; assay: Antibacterial activity against Escherichia coli ATCC 8739 at 750 uM after 18 to 20 hrs by spectrophotometry based microdilution method relative to untreated control; details: ATCC 8739, ATCC 8739, read-out: GI; method in brief: as §1
[11] = system: Staphylococcus aureus; assay: Antibacterial activity against methicillin-sensitive Staphylococcus aureus ATCC 25923 assessed as inhibition of bacterial growth at 187.5 uM after 18 to 20 hrs by spectrophotometry based microdilution method relative to untreated control; details: read-out: GI; method in brief: as §1
[12] = system: Klebsiella pneumoniae; assay: Antibacterial activity against ESBL positive Klebsiella pneumoniae ATCC 700603 assessed as inhibition of bacterial growth at 375 uM after 18 to 20 hrs by spectrophotometry based microdilution method relative to untreated control; details: read-out: GI; method in brief: as §1

MIC50 [2]: inactive | MIC50 [3]: inactive
Compound: CC[C@H](C)[C@H](NC(=O)CC/C(C)=C/Cc1c(O)c2c(c(C)c1OC)COC2=O)C(=O)O
inhibition of growth at 375 µM [1]: 10 to 50%

Compound: COC(=O)[C@H](NC(=O)CC/C(C)=C/Cc1c(O)c2c(c(C)c1OC)COC2=O)C(C)O (stereo partly specified)
MIC50 [4]: inactive | MIC50 [2]: inactive | inhibition of growth at 1500 µM [5]: 10 to 50% | MIC50 [6]: inactive | inhibition of growth at 1500 µM [7]: 10 to 50%

Compound: COC(=O)C(NC(=O)C(CCCCNC(=O)CCN)NC(=O)C1CCCN1C(=O)C(CCCNC(=N)N[N+](=O)[O-])NC(=O)CC/C(C)=C/Cc1c(O)c2c(c(C)c1OC)COC2=O)C(C)O (stereo unspecified) (Mycophenolyl-[Arg(NO2)]PK(βAla)T-OMe; configuration not given here)
MIC50 [4]: 32 µg/mL (≈ 34.3 µM) | MIC50 [2]: 32 µg/mL (≈ 34.3 µM) | MIC50 [8]: inactive | MIC50 [9]: 256 µg/mL (≈ 274 µM) | MIC50 [6]: 32 µg/mL (≈ 34.3 µM) | MIC50 [3]: 128 µg/mL (≈ 137 µM)

Compound: CCC(C)[C@H](NC(=O)CC/C(C)=C/Cc1c(O)c2c(c(C)c1OC)COC2=O)C(=O)OC (stereo partly specified)
MIC50 [4]: 256 µg/mL (≈ 572 µM) | MIC50 [2]: 16 µg/mL (≈ 35.8 µM) | MIC50 [8]: inactive | MIC50 [9]: 256 µg/mL (≈ 572 µM) | MIC50 [6]: 256 µg/mL (≈ 572 µM) | MIC50 [3]: 256 µg/mL (≈ 572 µM)

Compound: COC(=O)[C@@H](NC(=O)CC/C(C)=C/Cc1c(O)c2c(c(C)c1OC)COC2=O)C(C)O (stereo partly specified)
MIC50 [4]: 32 µg/mL (≈ 73.5 µM) | MIC50 [2]: 8 µg/mL (≈ 18.4 µM) | MIC50 [8]: inactive | MIC50 [9]: 256 µg/mL (≈ 588 µM) | MIC50 [6]: 256 µg/mL (≈ 588 µM) | MIC50 [3]: 256 µg/mL (≈ 588 µM)

Compound: COC(=O)[C@H](CCCNC(=N)N[N+](=O)[O-])NC(=O)CC/C(C)=C/Cc1c(O)c2c(c(C)c1OC)COC2=O
MIC50 [4]: 64 µg/mL (≈ 120 µM) | MIC50 [2]: 32 µg/mL (≈ 59.8 µM) | MIC50 [8]: inactive | MIC50 [9]: 256 µg/mL (≈ 478 µM) | MIC50 [6]: 64 µg/mL (≈ 120 µM) | MIC50 [3]: 128 µg/mL (≈ 239 µM)

Compound: COc1c(C)c2c(c(O)c1C/C=C(\C)CCC(=O)N[C@@H](CCCNC(=N)N[N+](=O)[O-])C(=O)O)C(=O)OC2
MIC50 [4]: inactive | MIC50 [2]: inactive | MIC50 [8]: inactive | inhibition of growth at 750 µM [10]: 10 to 50% | MIC50 [6]: inactive

Compound: COC(=O)C(NC(=O)CC/C(C)=C/Cc1c(O)c2c(c(C)c1OC)COC2=O)C(=O)OC
MIC50 [4]: 256 µg/mL (≈ 570 µM) | MIC50 [2]: 256 µg/mL (≈ 570 µM) | MIC50 [8]: inactive | MIC50 [9]: 256 µg/mL (≈ 570 µM) | MIC50 [6]: 128 µg/mL (≈ 285 µM) | MIC50 [3]: 256 µg/mL (≈ 570 µM)

Compound: COc1c(C)c2c(c(O)c1C/C=C(\C)CCC(=O)O)C(=O)OC2 [MYCOPHENOLIC ACID]
inhibition of growth at 187.5 µM [11]: 10 to 50% | MIC50 [4]: 750 µg/mL (≈ 2340 µM) | inhibition of growth at 1500 µM [5]: 10 to 50% | MIC90 [9]: 750 µg/mL (≈ 2340 µM) | MIC50 [6]: 128 µg/mL (≈ 400 µM) | MIC50 [3]: 128 µg/mL (≈ 400 µM)

Compound: COc1c(C)c2c(c(O)c1C/C=C(\C)CCC(=O)N[C@@H](CC(=O)O)C(=O)O)C(=O)OC2
MIC50 [4]: inactive | MIC50 [2]: inactive | inhibition of growth at 1500 µM [5]: 10 to 50% | inhibition of growth at 750 µM [10]: 10 to 50% | MIC50 [6]: inactive

Compound: COc1c(C)c2c(c(O)c1C/C=C(\C)CCC(=O)N[C@H](CCCNC(=N)N[N+](=O)[O-])C(=O)O)C(=O)OC2
MIC50 [4]: inactive | MIC50 [2]: inactive | inhibition of growth at 1500 µM [5]: 10 to 50% | MIC50 [6]: inactive | inhibition of growth at 1500 µM [7]: 10 to 50%

Compound: CC1(C)S[C@@H]2[C@H](NC(=O)[C@H](N)c3ccccc3)C(=O)N2[C@H]1C(=O)O [AMPICILLIN]
MIC90 [4]: 128 µg/mL (≈ 366 µM) | MIC90 [2]: 0.125 µg/mL (≈ 0.358 µM) | MIC90 [8]: 256 µg/mL (≈ 733 µM) | MIC90 [9]: 8 µg/mL (≈ 22.9 µM) | MIC90 [6]: 128 µg/mL (≈ 366 µM) | MIC90 [3]: 2 µg/mL (≈ 5.72 µM)

Compound: COC(=O)C(NC(=O)C(CCCCNC(=O)CN)NC(=O)C1CCCN1C(=O)C(CCCNC(=N)N[N+](=O)[O-])NC(=O)CC/C(C)=C/Cc1c(O)c2c(c(C)c1OC)COC2=O)C(C)O (stereo unspecified) (Mycophenolyl-[Arg(NO2)]PK(Gly)T-OMe; configuration not given here)
MIC50 [4]: 64 µg/mL (≈ 69.6 µM) | MIC50 [2]: 64 µg/mL (≈ 69.6 µM) | MIC50 [8]: inactive | MIC50 [9]: 256 µg/mL (≈ 279 µM) | MIC50 [6]: 16 µg/mL (≈ 17.4 µM) | MIC50 [3]: 128 µg/mL (≈ 139 µM)

Compound: NC[C@H]1O[C@H](O[C@H]2[C@H](O)[C@@H](O[C@H]3O[C@H](CO)[C@@H](O)[C@H](N)[C@H]3O)[C@H](N)C[C@@H]2N)[C@H](O)[C@@H](O)[C@@H]1O [KANAMYCIN]
MIC90 [4]: 125 µg/mL (≈ 258 µM) | MIC90 [2]: 7.8 µg/mL (≈ 16.1 µM) | MIC50 [8]: 1500 µg/mL (≈ 3100 µM) | MIC90 [9]: 15.6 µg/mL (≈ 32.2 µM) | MIC50 [6]: inactive | MIC50 [3]: inactive

Compound: COc1c(C)c2c(c(O)c1C/C=C(\C)CCC(=O)N[C@@H](C(=O)O)[C@@H](C)O)C(=O)OC2
MIC50 [4]: inactive | MIC50 [2]: inactive | inhibition of growth at 1500 µM [5]: 10 to 50% | MIC50 [6]: inactive | inhibition of growth at 1500 µM [7]: 10 to 50%

Compound: COC(=O)C[C@H](NC(=O)CC/C(C)=C/Cc1c(O)c2c(c(C)c1OC)COC2=O)C(=O)OC
MIC50 [4]: 32 µg/mL (≈ 69 µM) | MIC50 [2]: 32 µg/mL (≈ 69 µM) | MIC50 [8]: inactive | MIC50 [9]: 256 µg/mL (≈ 552 µM) | MIC50 [6]: 256 µg/mL (≈ 552 µM) | MIC50 [3]: 256 µg/mL (≈ 552 µM)

Compound: COC(=O)[C@@H](CCCNC(=N)N[N+](=O)[O-])NC(=O)CC/C(C)=C/Cc1c(O)c2c(c(C)c1OC)COC2=O
MIC50 [4]: inactive | MIC50 [2]: inactive | MIC50 [6]: inactive

Compound: COc1c(C)c2c(c(O)c1C/C=C(\C)CCC(=O)N[C@H](C(=O)O)[C@@H](C)O)C(=O)OC2
MIC50 [4]: inactive | inhibition of growth at 375 µM [12]: 10 to 50% | MIC50 [2]: inactive | inhibition of growth at 1500 µM [5]: 10 to 50% | inhibition of growth at 750 µM [10]: 10 to 50%
